Data set [1] concerns P. falciparum. Briefly: P. falciparum replication assay. The following applies: read-out: EC50Pot; standard 75 h replication assay, ring stage D10 parasites. In kind it is cell-based, Plasmodium falciparum. In short, it runs like this:
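D10 parasites were synchronized by 70% Percoll schizont harvest, a 1 h invasion window and sorbitol. Ring-stage cultures (~2% parasitemia, 0.5% hematocrit) were treated with compound for ~75 h, until DMSO controls reached schizonts. Infected versus uninfected RBCs were counted by FACS. EC50Pot was fitted to a dose response curve.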

The next data set concerns HFF cells. The data set is described as follows: Cell toxicity, CellTiter-Glo. In kind it is cell-based, human. The following applies: ATP production after 24 h treatment of HFF cells with 0.01–100 µM compound. In short, it runs like this:
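HFF cells were incubated 24 h with inhibitor (0.01–100 µM) or DMSO. Viability was read as ATP by CellTiter-Glo. EC50Tox was obtained by fitting the data to a dose response curve.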
In general terms: In ATP-based viability assays light output follows the ATP content of the culture.

A short description of data set [2]: Compound toxicity and pharmacokinetics in mice. In kind it is in vivo. The following applies: Figure S2.
Data set [3] concerns NK65 P. berghei parasites. Briefly: P. berghei mouse model of malaria, parasitemia. The following applies: Figure S2. In kind it is in vivo, Balb/c mice.
The next data set relates to DPAP3. Briefly: Competition assay with activity-based probe FY01, DPAP3 labeling. In kind it is biochemical, Plasmodium falciparum. The following applies: parasite lysates. In short, it runs like this:
(§1)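 Trophozoite or merozoite lysates, or intact schizonts, were used in acetate buffer (50 mM sodium acetate, 5 mM MgCl2, 5 mM DTT, pH 5.5). Lysates were preincubated 30 min with 10 µM inhibitor, then labeled 1 h. FY01 labeled DPAPs (fluorescent SDS-PAGE scan) and 125I-DCG04 labeled falcipains (autoradiography). Loss of band signal indicated inhibition, and IC50s came from quantified gel bands.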

Data set [4] relates to P. falciparum. Briefly: Phenotypic effects in Geimsa-stained thin blood smears. The following applies: schizonts treated 24 h. In kind it is cell-based, Plasmodium falciparum. In short, it runs like this: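 Synchronous schizont-stage cultures were exposed to inhibitor for 24 h across increasing concentrations. Morphology was assessed on Giemsa-stained thin blood smears.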

Data set [5] can be described thus: Stability after overnight incubation in mouse serum. In kind it is in vitro ADME. To be noted: 37 °C. In short, it runs like this: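 Inhibitor was incubated overnight at 37 °C in mouse serum. Remaining potency was tested as the ability to block FY01 labeling of DPAP1 in parasite lysates, run before and after serum exposure.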
For another data set, the system named is FPs (FP2/3). Briefly: Competition assay with activity-based probe 125I-DCG04, falcipain labeling. In kind it is biochemical, Plasmodium falciparum. To be noted: parasite lysates. In short, it runs like this:
as §1

The target in data set [6] is T1, DPAP1 (Plasmodium falciparum, UniProt Q8IIJ9).
T1 sequence (Q8IIJ9 370-599 limits assumed): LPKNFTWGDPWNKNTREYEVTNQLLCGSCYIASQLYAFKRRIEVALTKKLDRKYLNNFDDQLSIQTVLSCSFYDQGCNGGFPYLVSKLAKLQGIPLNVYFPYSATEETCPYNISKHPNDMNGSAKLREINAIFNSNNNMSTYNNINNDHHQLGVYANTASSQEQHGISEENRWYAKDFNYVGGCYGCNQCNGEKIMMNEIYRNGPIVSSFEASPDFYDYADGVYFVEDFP
T1 sequence (Q8IIJ9 28-209 limits assumed): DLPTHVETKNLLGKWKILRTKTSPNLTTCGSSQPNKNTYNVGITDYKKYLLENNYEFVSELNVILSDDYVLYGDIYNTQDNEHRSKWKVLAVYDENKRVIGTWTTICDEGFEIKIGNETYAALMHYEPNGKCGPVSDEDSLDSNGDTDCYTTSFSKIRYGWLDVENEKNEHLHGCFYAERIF
T1 sequence (Q8IIJ9 600-700 limits assumed): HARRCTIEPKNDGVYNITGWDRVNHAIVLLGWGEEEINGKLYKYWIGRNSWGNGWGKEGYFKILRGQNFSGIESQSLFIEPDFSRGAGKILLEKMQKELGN
In kind it is biochemical. In short, it runs like this:
as §1

Data set [7] deals with T1, DPAP1. The data set is described as follows: DPAP1 specific fluorogenic assay. In kind it is biochemical. In short, it runs like this: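 DPAP1 activity was assayed at 25 °C in pH 5.5 acetate buffer with 1% parasite lysate and 10 µM (Pro-Arg)2-Rho. Turnover was read for 5 min (ex 492/em 523 nm). Lysates were pretreated with inhibitor for set times (0.1–2 h). IC50 came from dose response fits. For ki, v/v0 relative to DMSO was fitted to a simple irreversible inhibitor model.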

Data set [8] deals with P. falciparum. The data set is described as follows: Replication assay after 1h treatment and washout. In kind it is cell-based, Plasmodium falciparum. To be noted: 1h treatment at different life cycle stages. In short, it runs like this: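 Tightly synchronized parasites were exposed 1 h to inhibitor or DMSO at 1, 10, 18, 30, 38 or 46 h post-invasion. They were then washed 3× and cultured until progeny in DMSO controls reached schizonts (~80 h p.i.). Parasitemia was read by FACS from 3 independent measurements, reported as standard error.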

The conditions of data set [9]: ref personal communication, David Percival, Merck; cited from earlier work.

The structures appear in SMILES notation. Read-outs that look alike come from different tables or passages of the source.

Regarding `CCCCC(C(=O)COc1c(F)c(F)cc(F)c1F)n1cc(C2(N)CCN(C(N)=O)CC2)nn1` (stereo not shown) [ML4154], the EC50 with P. falciparum [1] turned out to be 45000 nM. For the same molecule, in the data set on HFF cells, the EC50Tox was 30000 (5000) nM.
Turning to `CCCCC(C(=O)COc1c(F)c(F)cc(F)c1F)n1cc(C2(N)CCN(C(C)=O)CC2)nn1` (stereo not shown) [ML4163], in the data set on P. falciparum [1], the EC50 was more than 100000 nM. Further, the EC50Tox with HFF cells was more than 100000 nM.
Turning to `CCCCC(C(=O)COC(=O)c1c(C)cccc1C)n1cc(C2(N)CCCCC2)nn1` (stereo not shown) [ML4091], in the data set with P. falciparum [1], the EC50 was 6000 nM. In the data set with HFF cells, the EC50Tox is given as 12000 (3000) nM.
With `CCCCC(C(=O)COc1c(F)c(F)cc(F)c1F)n1cc(C2(N)CCNCC2)nn1` (stereo not shown) [ML4162], the EC50 with P. falciparum [1] was determined as 220 nM. In addition, the EC50Tox with HFF cells was 68000 (4000) nM.
With `CCC[C@H](N)C(=O)N[C@H](/C=C/S(=O)(=O)c1ccccc1)CCc1ccccc1` [JCP-410], the PK properties entry in data set [2] is reported as “poor”. In addition, in [3], the effect in vivo result was “no effect”.
For the molecule `C[C@H](N)C(=O)N[C@@H](Cc1ccc(I)cc1)C(=O)C=[N+]=[N-]` [Ala-4(I)Phe-DMK], the “inhibition of DPAP3 (ABP labeling)” value in the data set with DPAP3 was “but not FPs or DPAP3”. In addition, in the data set with P. falciparum [4], the “concentration inducing schizont arrest and a FV defect” value is reported as not below 1 µM. In addition, in data set [5], the “ability to inhibit DPAP1 after incubation in mouse serum” value is recorded as “lost virtually all of their activity”. Besides, the “inhibition of FPs (ABP labeling)” value with FPs (FP2/3) was “but not FPs or DPAP3”. For the same molecule, on DPAP1 [6] (lysates, 30 min with 10 µM inhibitor then 1h FY01), the “block of DPAP1 labeling by ABP” value was “efficiently blocked labeling”. Moreover, at DPAP1 [6] (other papain fold cysteine proteases of P. falciparum), the “selectivity towards DPAP1 over DPAP3 and the FPs” value is recorded as “at least 1000 fold”. Also, the IC50 turned out to be 6.4 nM on DPAP1 [7] (read-out: IC50DPAP1,1h, 1h, lysates) and 2 nM on DPAP1 [7] (read-out: IC50DPAP1,2h, 2h treatment of parasite lysates). The “second order rate constant of inhibition (ki)” value on DPAP1 [7] (trophozoite lysates incubated with inhibitor 0.1–2h) worked out at 35000 ± 3000 M⁻¹ s⁻¹. For the same molecule, the EC50 with P. falciparum [1] was determined as 2.8 nM. The “sensitivity at trophozoite stage relative to other stages” value with P. falciparum [8] turned out to be 10 times. In addition, the “pharmacokinetic (PK) properties” value in [9] is “very poor”.

Values taken from article PMC2929396 (Chemistry & biology, 2010).
